Test results: ChEMBL document CHEMBL1127326, “Antitumor agents. 148. Synthesis and biological evaluation of novel 4 beta-amino derivatives of etoposide with better pharmacological profiles” (1994)
Values joined by “and” are separate entries in the source; they are usually repeats but may differ in a detail not shown here. Equal entries are not always repeated.

Key:
[1] = test system: Tumor Cell line; assay: LC 50 is the concentration required to cause 50% cell death; type: functional; conditions: Homo sapiens, read-out: Log LC50 (the source's name) (converted)
Procedure, shortened: (§1)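 NCI in vitro panel of 54 human tumor cell lines from eight cancer types, mostly seeded at 20 000 cells/well and preincubated 24 h without drug. Five 10-fold dilutions were then added for a further 48 h. Cells were fixed in situ and stained with sulforhodamine B, and bound dye was read spectrophotometrically. LC50 (−50% growth versus control) was taken from five-point dose-response curves and reported as the log10 mean-graph midpoint across lines.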

[2] = test system: Tumor Cell line; assay: Drug molar concentration required to inhibit 50% of human tumor cell growth; type: functional
Procedure, shortened: (§2)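 NCI panel of 54 human tumor lines from eight cancer types, mostly seeded at 20 000 cells/well. Cells were preincubated 24 h without drug, then exposed to five 10-fold dilutions for 48 h, fixed and stained with sulforhodamine B, and read spectrophotometrically. Versus control, GI50 (50% growth inhibition), TGI (0% growth) and LC50 (−50% growth) were calculated; mean graph midpoints average all lines.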

[3] = test system: KB; assay: 50% reduction in the number of KB 7D (topoisomerase II, aMDR) resistant variant; type: functional, Homo sapiens; conditions: Homo sapiens, KB; read-out: ID50 (the source's name)
Procedure, shortened: (§3)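 KB cells (parental ATCC line and resistant variants) exposed to drug at five concentrations […] for 3 days. ID50 is the concentration giving 50% reduction in cell number, derived from the degree of inhibition at the five concentrations.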

[4] = test system: Tumor Cell line; assay: Drug concentration required to inhibit total cell growth; type: functional, Homo sapiens; conditions: read-out: Log TGI (converted); procedure, shortened: as §2
[5] = biological target: DNA topoisomerase II (Homo sapiens) (UniProt P11388+Q02880); assay: 50% inhibition of human DNA topoisomerase II; type: protein assay
[6] = test system: Nucleic Acid; assay: Percentage inhibition of cellular protein-DNA complex formation; type: functional; conditions: Homo sapiens
[7] = test system: KB; assay: Cytotoxicity against KB cells after a 3 day incubation; type: functional, Homo sapiens; conditions: read-out: ID50 (the source's name); procedure, shortened: as §3
[8] = test system: KB; assay: 50% reduction in the number of KB ATCC cells; type: functional; conditions: Homo sapiens, read-out: ID50 (the source's name); procedure, shortened: as §3
[9] = test system: Tumor Cell line; assay: Drug concentration required to cause 50% cell death; type: functional, Homo sapiens; conditions: Homo sapiens, Tumor Cell line; procedure, shortened: as §1
[10] = test system: KB; assay: 50% reduction in the number of KB V20C resistant variant; type: functional, Homo sapiens; conditions: Homo sapiens, KB; read-out: ID50 (the source's name); procedure, shortened: as §3

Row | SMILES | GI50 [2] [µM] | IC50 [3] [µM] | TGI [4] [µM] | ID50 [5] [µM] | Complex formation [6] | IC50 ([7]; Homo sapiens, KB, 72 h) [µM] | LC50 [9] [µM] | GI50 ([2]; Homo sapiens, Tumor Cell line) [µM] | TGI ([4]; Homo sapiens, Tumor Cell line) [µM] | further results
1 | COc1cc([C@@H]2c3cc4c(cc3[C@@H](NCCCN(C)C)[C@H]3COC(=O)[C@H]23)OCO4)cc(OC)c1O [listing 1 of 2 here] | 0.331 | 0.66 | 2.19 |  |  |  |  |  |  | CC50 [1]: 12.6 µM
2 | COc1cc([C@@H]2c3cc4c(cc3[C@@H](NCCCN(C)C)[C@H]3COC(=O)[C@H]23)OCO4)cc(OC)c1O [listing 2 of 2 here] |  |  |  | 25 | 179% and 186% |  |  |  |  | 
3 | CCOC(=O)N1CCC(N[C@@H]2c3cc4c(cc3[C@@H](c3cc(OC)c(O)c(OC)c3)[C@H]3C(=O)OC[C@@H]32)OCO4)CC1 [listing 1 of 2 here] | 1.78 |  | 8.13 |  |  |  |  |  |  | IC50 [7]: 1.13 µM
4 | CCOC(=O)N1CCC(N[C@@H]2c3cc4c(cc3[C@@H](c3cc(OC)c(O)c(OC)c3)[C@H]3C(=O)OC[C@@H]32)OCO4)CC1 [listing 2 of 2 here] |  |  |  | 25 |  |  |  |  |  | 
5 | COc1cc([C@@H]2c3cc4c(cc3[C@@H](NCCN(C)C)[C@H]3COC(=O)[C@H]23)OCO4)cc(OC)c1O |  | 0.68 |  |  |  | 0.4 | 15.1 | 0.155 | 1.48 | IC50 [8]: 0.4 µM; IC50 [10]: 0.44 µM
6 | CCOC(=O)CC[C@H](NC(=O)c1ccc(N[C@@H]2c3cc4c(cc3[C@@H](c3cc(OC)c(O)c(OC)c3)[C@H]3C(=O)OC[C@@H]32)OCO4)cc1)C(=O)OCC |  |  |  | 100 | 83% | < 0.4 | 2.88 | 0.0501 | 0.339 | 
